# Laboratory results as given in PMC4955683 (Nature chemical biology, 2016).
# How the values were obtained:
# [1] = tested on: H3K9 palmitoyl, TNFα myristoyl and H3K9 octanoyl peptides; assay: Defatty-acylation assay on other fatty-acyl peptides; assay type: biochemical
# [2] = tested on: H3K9 acetyl peptide; assay: Deacetylation assay, SIRT6 WT and mutants purified from E. coli; assay type: biochemical; details: 2 µM SIRT6, 25 µM H3K9 acetyl peptide, 1 mM NAD+, 300 µM palmitic acid, 37°C, 2 hours
# Procedure, shortened: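 Full-length human SIRT6 (WT or mutant) was expressed from pET28a in E. coli BL21(DE3). Reactions (40 µL) contained 25 mM Tris-HCl pH 8.0, 50 mM NaCl and 1 mM DTT plus the listed components. They were quenched with an equal volume of cold acetonitrile and centrifuged. Supernatants were run on C18 HPLC using a water/acetonitrile 0.1% TFA gradient to quantify deacetylated H3K9 peptide.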
# [3] = tested on: H3K9 myristoyl peptide; assay: Defatty-acylation assay, SIRT6 purified from HEK 293T cells; assay type: biochemical; details: 0.2 µM SIRT6 from HEK293T cells, 5 µM Myr-H3K9, 1 mM NAD+, 37°C, 60 min
# Procedure, shortened: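 SIRT6 WT or mutants were affinity-purified from HEK 293T lysates on anti-Flag gel, eluted with 3X FLAG peptide and buffer-exchanged on a 10 kDa membrane. Reaction buffer was 25 mM Tris-HCl pH 8.0, 50 mM NaCl, 1 mM DTT. Reactions were quenched with cold acetonitrile and centrifuged, and supernatants were analysed by C18 reverse-phase HPLC (water/acetonitrile, 0.1% TFA) for H3K9 peptide formation.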
# [4] = tested on: H3K9 myristoyl peptide; assay: Demyristoylation steady-state kinetics; assay type: biochemical
# [5] = tested on: SIRT6 (self ADP-ribosylation); assay: In vitro mono-ADP-ribosylation assay; assay type: biochemical, human; details: 2.5 µM SIRT6, 50 µM 6-alkyne-NAD, 30°C, 30 min
# Procedure, shortened: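 Reactions contained SIRT6 WT or mutants in 25 mM Tris-HCl pH 8.0, 50 mM NaCl, 1 mM DTT, with NAD+ replacing 6-alkyne-NAD as negative control. Click chemistry with BODIPY-N3, TBTA, CuSO4 and TCEP ran 30 min at room temperature. Samples were boiled in SDS buffer, separated on 12% SDS-PAGE and destained 2 h, and ADP-ribosylation was read as in-gel BODIPY fluorescence.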
# [6] = NAD+ binding by intrinsic tryptophan fluorescence; details: read-out: Kd for NAD^+ in the presence of H3K9 acetyl peptide, 1 mM H3K9 acetyl peptide
# Procedure, shortened: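 SIRT6 (3 µM) in 25 mM Tris-HCl pH 7.4, 150 mM NaCl, 10% glycerol was premixed with 1 mM tryptophan-free Ac-H3K9 and titrated with NAD+. Excitation was 295 nm with emission scanned 320–390 nm, using peak maxima. Fraction bound was (F−F0)/(Fsat−F0), and Kd came from a one-site quadratic binding fit with [E] = 3 µM.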
# [7] = HPLC analysis of SIRT6 binding to NAD+; details: 10 µM SIRT6 incubated with 10 µM NAD+, 10 kDa cutoff membrane
# Procedure, shortened: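 SIRT6 (10 µM; WT, G60A or H133Y) was incubated with 10 µM NAD+ in 25 mM Tris-HCl pH 8.0, 50 mM NaCl for 30 min at room temperature. The mix was diluted to 500 µL and spun through a 10 kDa membrane (15,000 g, 20 min). The filtrate (unbound NAD+) was lyophilized, redissolved in water and quantified by HPLC.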
# [8] = Thermal shift assay and tryptophan fluorescence emission spectra; assay type: physicochemical
# [9] = tested on: acetyl-H3K9 and acetyl-H3K56; assay type: cell-based, Human; details: flag-tagged SIRT6 overexpressed in SIRT6 KO 293T cells
# Procedure, shortened: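 Sirt6 KO HEK 293T cells in DMEM/10% heat-inactivated FBS were transiently transfected with SIRT6 WT, mutants or empty pCMV4a. Blots were probed with Ac-H3K9, Ac-H3K56 and histone H3 antibodies (1:5000; acetyl antibodies 4 °C 12 h), then secondary antibody (1:3000, 1 h RT). Detection was by ECL chemiluminescence; band intensities were quantified as mean ± s.d. of three replicates.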
# [10] = tested on: TNFα; assay: ELISA analysis of TNFα secretion in MEFs; assay type: cell-based, Human; details: SIRT6 stably expressed in Sirt6 KO MEFs
# [11] = tested on: IAP2, GLS, RPL3 and MnSOD; assay: mRNA levels of SIRT6-regulated genes in Sirt6 KO MEFs; assay type: cell-based, mouse; details: SIRT6 overexpressed in Sirt6 KO MEFs
# [12] = tested on: Sirt6 KO MEFs; assay: Cell viability after glucose starvation; assay type: cell-based, mouse; details: SIRT6 expressed in Sirt6 KO MEFs, glucose free medium 72 h
# Procedure, shortened: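 Stable SIRT6-expressing Sirt6 KO MEFs were selected with […] puromycin 48 h post-infection, with empty pCDH vector as control, and grown in DMEM/10% heat-inactivated FBS. Cells were seeded at 3,000/well and switched after 48 h to glucose-free DMEM/10% FBS for 72 h. They were then fixed in cold methanol, stained with 0.2% crystal violet, solubilized in 0.5% SDS/50% ethanol, and read at 550 nm.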
# [13] = tested on: Sirt6 KO MEFs; assay: Secreted and intracellular protein levels in MEFs; assay type: cell-based, mouse; details: SIRT6 overexpressed in Sirt6 KO cells
# Procedure, shortened: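 MEFs at 90% confluence were washed with PBS and serum-free DMEM, then kept in serum-free DMEM for 12 h. Medium was cleared at 500 g (5 min) and 3,000 g (10 min) and concentrated on 10 kDa filters. Western blots were probed for VCP, RPL17, RPS7, COL5A1, COL6A1 and CXCL1 (1:1000, 4 °C 12 h), followed by secondary antibody (1:3000, 1 h RT) and ECL detection.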
# [14] = tested on: RPL17 and RPS7; assay: RPL17 and RPS7 in exosomes from MEFs; assay type: cell-based, mouse; details: exosomes from Sirt6 KO MEFs expressing SIRT6
# Procedure, shortened: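 MEFs at 90% confluence were washed with PBS and serum-free DMEM, then conditioned in serum-free medium for 12 h. Medium was cleared at 500 g (5 min) and 3,000 g (20 min), then passed through a 0.2 µm filter. Filtrate was ultracentrifuged at 100,000 g for 2 h, and pellets were washed, re-pelleted and lysed in NP-40 buffer. Blots used RPL17/RPS7 antibodies (1:1000, 4 °C 12 h) with ECL detection.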
Substance,defatty-acylase activity on other fatty-acyl peptides [1],H3K9 acetyl peptide hydrolyzed/converted to H3K9 peptide [2],"defatty-acylase activity, substrate conversion [3] [%]",decrease of kcat of demyristoylation versus SIRT6 WT [4] [fold],increase of Km of demyristoylation versus SIRT6 WT [4] [fold],ADP-ribosyltransferase (ART) activity [5],Kd [6] [µM],NAD^+ bound to SIRT6 [7] [%],stability and fluorescence with H3K9 myristoyl peptide ([8]; 0.1 mM H3K9 myristoyl peptide),stability and fluorescence with H3K9 acetyl peptide ([8]; 1 mM H3K9 acetyl peptide),"thermal stability ([8]; without peptide, versus SIRT6 WT, 37 to 62 °C for 3 min)",H3K9 and H3K56 acetylation levels in cells [9],TNFα secretion [10],"transcriptional suppression of IAP2, GLS, RPL3 and MnSOD [11]",glucose starvation-caused cell death [12],"secreted levels of Group 1 proteins (RPL17, RPS7, VCP) [13]","secreted levels of Group 2 proteins (COL6A1, COL5A1, CXCL1) [13]",RPL17 and RPS7 in exosomes [14]
SIRT6 G60A,robust defatty-acylase activities,approximately 1.8%,25.6,1.9,1.8,no observable ART activity,634 ± 91,2.0 ± 0.7,became similar to those of SIRT6 WT,not affected,decreased thermal stability,no detectable deacetylase activity in cells,promoted TNFα secretion,could not,neither SIRT6 G60A nor H133Y did,decreased the secreted levels to that in Sirt6 WT cells,restored the secreted levels to that in Sirt6 WT cells,not in exosomes
SIRT6 H133Y,–,–,–,–,–,–,–,59 ± 3,–,–,–,–,no effect on TNFα secretion,–,–,–,–,can be detected
SIRT6 R65A,–,–,–,–,–,weak self ADP-ribosylation activities,–,–,–,–,–,–,–,–,–,–,–,–
